Experiment: Antiproliferative activity against human MDA231 cells after 72 hrs by MTT assay
Format: functional, cell-based
Conditions: MDA-MB-231, 72 h
Procedure, shortened: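 MTT read-out on MDA-231 cells. 1×10^3 exponentially growing cells seeded and incubated 24, 48 and 72 h. Medium replaced with 1 mg/mL MTT for 3–4 h at 37 °C.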

Q: For `CC(=O)OC[C@H]1O[C@@H](OCCn2[se]c3ccccc3c2=O)[C@H](OC(C)=O)[C@@H](OC(C)=O)[C@@H]1OC(C)=O`, which IC50 is on record?
A: 35 µM

Q: For `O=c1c2ccccc2[se]n1[C@@H]1O[C@H](CO)[C@@H](O[C@@H]2O[C@H](CO)[C@H](O)[C@H](O)[C@H]2O)[C@H](O)[C@H]1O`, which IC50 is on record?
A: > 100 µM

Q: For `O=c1c2ccccc2[se]n1CCO[C@@H]1O[C@H](CO)[C@@H](O)[C@H](O)[C@H]1O`, which IC50 is on record?
A: > 100 µM

Q: Which IC50 does the source give for `O=c1c2ccccc2[se]n1[C@@H]1O[C@H](CO)[C@H](O)[C@H](O)[C@H]1O` here?
A: > 100 µM

Q: Which IC50 does the source give for `CC(=O)OC[C@H]1O[C@@H](n2[se]c3ccccc3c2=O)[C@H](OC(C)=O)[C@@H](OC(C)=O)[C@H]1OC(C)=O` here?
A: 21 µM

Q: With `CC(=O)OC[C@H]1O[C@@H](n2[se]c3ccccc3c2=O)[C@H](OC(C)=O)[C@@H](OC(C)=O)[C@@H]1O[C@@H]1O[C@H](COC(C)=O)[C@@H](OC(C)=O)[C@H](OC(C)=O)[C@H]1OC(C)=O` as the compound, how does the IC50 read?
A: 20 µM

Q: For `O=c1c2ccccc2[se]n1[C@@H]1O[C@H](CO)[C@@H](O[C@@H]2O[C@H](CO)[C@@H](O)[C@H](O)[C@H]2O)[C@H](O)[C@H]1O`, which IC50 is on record?
A: > 100 µM
